Sampled rows, rich in hits. Any-hit rate of the full collection: about 1.8%.
CHRM5 PAM – human M5 muscarinic receptor positive allosteric modulators, primary screen, CHO-K1 cells, Fluo-8 calcium fluorescence | Muscarinic acetylcholine receptor M5 (Homo sapiens), P08912 | CHO-K1 hM5, ACh EC20 PAM; 0% = ACh EC20, 100% = ACh EC100 | activation, % at 3 µM | actives 0.3% (n = 360,000) | AID 624038, 2012;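 active means activation above the run cutoff, the mean activation of all test compounds plus 3 SD, cut at about 18% in these data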
Target sequence (P08912 whole entry, looked up): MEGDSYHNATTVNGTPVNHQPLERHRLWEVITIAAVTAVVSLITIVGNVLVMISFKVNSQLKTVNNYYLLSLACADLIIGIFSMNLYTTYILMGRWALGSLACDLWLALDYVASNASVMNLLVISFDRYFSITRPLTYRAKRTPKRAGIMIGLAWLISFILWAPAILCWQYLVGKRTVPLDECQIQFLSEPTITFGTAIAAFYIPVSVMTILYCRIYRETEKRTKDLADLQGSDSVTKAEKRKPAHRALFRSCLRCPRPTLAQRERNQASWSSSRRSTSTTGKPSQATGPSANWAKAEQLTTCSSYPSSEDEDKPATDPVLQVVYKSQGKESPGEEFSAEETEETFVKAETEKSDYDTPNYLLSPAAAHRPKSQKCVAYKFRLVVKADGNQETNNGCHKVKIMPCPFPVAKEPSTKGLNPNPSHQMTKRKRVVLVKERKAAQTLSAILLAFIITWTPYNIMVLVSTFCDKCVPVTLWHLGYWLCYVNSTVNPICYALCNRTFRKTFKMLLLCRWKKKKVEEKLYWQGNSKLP
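System – CHO-K1 hM5 cells · Compound – 3 µM, single dose · Incubation – compound preincubation 140 s before EC20 acetylcholine addition · Technique – Fluo-8 calcium fluorescence · Measure – Max/basal fluorescence ratio as % of EC20–EC100 ACh window · Benchmarks – low control EC20 acetylcholine (0%), high control EC100 acetylcholine (100%) · Replication – singlicate, one well per test compound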
M5 ag – human M5 muscarinic receptor agonists, primary screen, CHO-K1 cells, Fluo-8 calcium fluorescence | activation, % at 3 µM | actives 0.19% (n = 360,000) | Muscarinic acetylcholine receptor M5 (Homo sapiens), P08912 | CHO-K1 hM5 cells; 0% DMSO wells, 100% maximal acetylcholine response;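 active means activation above the run's mean over test compounds plus 3 SD, cut at about 23% in these data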;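 further: signal is peak over basal fluorescence ratio across the kinetic read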
M4 PAM – human M4 muscarinic receptor positive allosteric modulators, primary screen, CHO-K1 cells, Fluo-8 calcium fluorescence; CHO-K1 hM4/Gqi5, ACh EC20; 0% = ACh EC20, 100% = maximal ACh; actives 0.4% (n = 360,000); activation, % at 3 µM;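 active means activation above its plate's cutoff, the mean activation of sample wells plus 3 SD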
CHRM5 antagonist – human M5 muscarinic receptor antagonists, primary screen, CHO cells, Fluo-8 calcium fluorescence. inhibition, % at 3 µM. actives 0.59% (n = 360,000). AID 624040, 2012. Muscarinic acetylcholine receptor M5 (Homo sapiens), P08912. CHO-hM5 cells, ACh EC80;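 active means inhibition above a per-plate cutoff, the mean of that plate's test compounds plus 3 SD, cut at about 27% in these data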
CHRM4 agonist – human M4 muscarinic receptor agonists, primary screen, CHO-K1 cells, Fluo-8 calcium fluorescence | Muscarinic acetylcholine receptor M4 (Homo sapiens), P08173 | CHO-K1 hM4/Gqi5; vehicle 0%, full acetylcholine response 100% | activation, % at 3 µM | actives 0.14% (n = 360,000) | AID 624127, 2012;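 active means activation above the run mean over all test wells plus 3 SD, cut at about 32% in these data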;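 further: peak over basal fluorescence ratio per well then scaled between controls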
M4 antag – human M4 muscarinic receptor antagonists, primary screen, CHO cells, Fluo-8 calcium fluorescence; Muscarinic acetylcholine receptor M4 (Homo sapiens), P08173; inhibition, % at 3 µM; actives 0.73% (n = 360,000); CHO-hM4 cells, ACh EC80;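 active means inhibition above its plate's cutoff, the mean inhibition of sample wells plus 3 SD, cut at about 27% in these data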
Each line names hits and unclear results; the compound was inactive in the other large screens.

COCCCNC(=O)/C=C/[C@H]1O[C@@H](n2cnc3c(NC(=O)c4ccccc4)ncnc32)[C@H](O)[C@@H]1O	M4 PAM 23
CCN(CC)CCN(Cc1cc2cccc(C)c2[nH]c1=O)C(=S)Nc1ccccc1	M5 ag 62.8, CHRM5 antagonist 58.0
C/C(=N/N=C1\SCC(=O)N1c1ccccc1)c1ccc(C)cc1	none
Cc1ccc(-c2nc3c4ccccc4ccn3c2Cc2ccccc2)cc1	none
CCCCNc1ccc2c3c(cccc13)C(=O)N(CCCC)C2=O	M5 ag 591, CHRM5 antagonist 97, CHRM4 agonist 267, M4 antag 81
O=C(Nc1ccc(N2CCN(C(=O)c3ccc(Cl)cc3)CC2)cc1)c1cccnc1	none
O=C(Nc1ccc(Cl)c(Cl)c1)c1cccc(S(=O)(=O)NCc2cccnc2)c1	CHRM5 antagonist 33.6
CC1(C(=O)NCc2ccccc2)CN(S(C)(=O)=O)CC(=O)N1Cc1cccc(F)c1 (configuration not stated)	M4 PAM 24
O=S(=O)(c1ccc(F)cc1)N1CC2CCCN2c2ccc(C(F)(F)F)cc21 (configuration not stated)	M4 antag 38.6
O=C(CNC(=O)c1nc[nH]c1C(=O)N1CCc2ccccc2C1)OCc1ccccc1	CHRM5 antagonist 27.0, M4 antag 28.8
COc1ccc(NC2c3ccccc3C(=O)N2c2ccccn2)cc1Cl (configuration not stated)	M4 antag 79
Cc1ccc(S(=O)(=O)N2CCCC2)cc1C(=O)NC1CCCCC1	none
O=C(NCCCN1CCC(Cc2ccccc2)CC1)c1ccc(CS(=O)c2ccccc2Cl)o1 (configuration not stated)	M4 antag 28
N#Cc1ccsc1NC(=O)C1CC(=O)N(Cc2ccccc2)C1 (configuration not stated)	none
Cc1c(Cl)c(=O)oc2cc(OCC(=O)NCc3cccs3)ccc12	CHRM5 PAM 21.4
CCOC(=O)CC(=O)Nc1ccccc1C(=O)O	M4 PAM 25
CCc1nn(CC(=O)NC(C)CCc2ccccc2)c(=O)c2cc3cc(F)ccc3n12 (configuration not stated)	none
OC1CC2CCC(C1)N2CCCN1c2ccccc2Sc2ccc(Cl)cc21 (configuration not stated)	M4 antag 37
COC(=O)CCCC1=CC2=CC(=O)C(C)(OC(=O)c3cccs3)C(=O)C2=CN1Cc1ccccc1 (configuration not stated)	none
COc1cc(/C=C2/C(=N)N3C(=NC2=O)SN=C3S(C)(=O)=O)ccc1OS(=O)(=O)c1ccc(C)cc1	none
CCN1CCc2c(sc(NC(=O)Nc3ccc(Cl)c(Cl)c3)c2C(N)=O)C1	M5 ag 77, CHRM5 antagonist 58, CHRM4 agonist 124, M4 antag 51
CCN(c1ccc(C)cc1)S(=O)(=O)c1nnc(NC(=O)c2ccco2)s1	M4 PAM 19.9
CCOc1cc(NCc2ccccc2)c2ncn(C(C)C)c2c1	none
COc1ccc(S(=O)(=O)CC2(O)CCN(C(=O)CC(C)C)CC2)cc1	none
O=C1CC2(CCN(C(=O)c3ccc(F)c(F)c3)CC2)Oc2ccccc21	none
c1ccc(CCCN2CCOCC2)cc1	M4 PAM 17
O=C(CCCN1CCOCC1)c1ccc2c(c1)OCCO2	none
O=C(Nc1ccccc1C(=O)O)c1cc(S(=O)(=O)N2CCCCCC2)ccc1Cl	none
CCOC(=O)[C@]12CCCC=C1N(CCC1=CCCCC1)C(=O)[C@H](CC(=O)NCC1CCCCC1)C2	none
Cc1ccc2c(c1)N(C(=O)CCC(=O)NCc1ccccn1)CC(C)O2 (configuration not stated)	none
Cc1noc(C)c1COc1ccc(C(=O)Nc2cccnc2)cc1	M4 antag 32
O=C(O)CCC(=O)NNc1nc2ccccc2nc1-c1ccccc1	CHRM5 PAM 18.8
COc1ccc(-c2c[n+](CC(=O)c3cccs3)c3n2CCC3)cc1	none
COC1=CCC2([N+](=O)[O-])CN(CCO)CC1([N+](=O)[O-])C2 (configuration not stated)	CHRM5 PAM 19
Cc1ccc(S(=O)(=O)N2CCN(C(=O)C3CCN(c4ncnc5sc(C)c(C)c45)CC3)CC2)c(C)c1	M4 PAM 26
Cc1csc(=O)n1CC(=O)OCc1nnc(-c2ccc([N+](=O)[O-])cc2)o1	M4 PAM 22.8
CCc1ccc(S(=O)(=O)Nc2c(C)nc3nc[nH]n3c2=O)cc1	CHRM5 PAM 37.8
CC(C)CNC(=O)COC(=O)C1c2ccccc2Oc2ccccc21	none
O=C(COC(=O)Cc1cccc(C(F)(F)F)c1)NCc1ccco1	M4 PAM 32
CN(C)S(=O)(=O)c1ccc(C(=O)NCc2nnc(SCC(=O)N3CCCC3)o2)cc1	none
O=C(Nc1ccc(Cl)cc1)Nc1ccc(Br)cn1	none
NCCc1nnc(SCc2ccccc2Cl)o1	none
CCOc1ccc2[nH]c3nc(SCC(=O)NC4CC4)nnc3c2c1	none
NS(=O)(=O)c1ccc(N=Nc2c(O)ccc3ccccc23)cc1	none
Cc1ccnc2nc(C(=O)NC3=NCCS3)nn12	M4 PAM 26.4
O=C(Nc1cccc(S(=O)(=O)N2CCCCC2)c1)c1cc(=O)[nH]c2ccccc12	none
Cc1ccc(-c2cc(C(=O)Nc3cnn(C45CC6CC(CC(C6)C4)C5)c3)no2)cc1	none
O=C(C[C@H]1C/C=C\CC[C@H](Cc2ccc(F)cc2)C(=O)O[C@@H](c2ccccc2)CNC1=O)N[C@@H](CO)Cc1ccccc1	none
Nc1ccc2c3c(cccc13)-c1ccccc1-2	M5 ag 205, CHRM5 antagonist 63, M4 antag 31
CC(C)(C)C1CCC(CN2C(Nc3ccccc3)=NC[C@@H]2Cc2ccccc2)CC1 (some centres not stated)	CHRM5 antagonist 28, M4 antag 50
Cc1cccc(NC(=O)C(=O)C2C(=O)Nc3ccccc32)c1 (configuration not stated)	CHRM5 PAM 18.7
Cc1onc(-c2ccccc2Cl)c1C(=O)N1CCOC12CCCCC2	M4 PAM 19
COc1ccc(C(CNc2ncnc3sc(C)c(C)c23)N(C)C)cc1 (configuration not stated)	none
CC(=O)c1cn(-c2ccc(Cl)cc2)c(=O)[nH]c1=O	none
CC1(c2ccc(OC(F)F)cc2)NC(=O)N(CC(=O)Nc2ccc(F)cc2)C1=O (configuration not stated)	M5 ag 24, CHRM4 agonist 32
O=C(NCc1ccccc1)c1ccc(CS(=O)(=O)c2ccc(Br)cc2)o1	none
O=C(CN1CCN(Cc2ccc3c(c2)OCO3)CC1)Nc1ccc(N2CCOCC2)cc1	none
